Reference: PMC7126014 (Fitoterapia, 2010)

Key:
[1] = tested on: human rotavirus (Wa-1 strain); assay: Antirotavirus activity by cytopathic effect; format: cell-based; conditions: for antiviral (antirotavirus) activity in words: non-cytotoxic concentrations; for IC50: human rotavirus, NA = no antiviral activity
Method in brief: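 MA104 cells grown in 199 medium with 10% fetal bovine serum, penicillin G, streptomycin and amphotericin B at 37 °C, 5% CO2, were infected with human rotavirus Wa-1, which had been propagated in MA104 cells with trypsin (5 μg/ml) and titred as TCID50/ml. Test compound was dissolved in 1% DMSO in 199 medium and filter-sterilised. Read-out was cytopathic-effect inhibition. IC50 came from linear regression of concentration–effect curves, as the mean of three independent experiments.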

MA104 cells = assay: Cytotoxicity by microscopical cell morphology evaluation; format: cell-based; conditions: mean of three independent experiments
Method in brief: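 Toxicity to MA104 cells was scored by microscopic assessment of cell morphology. Cells were grown in 199 medium with 10% fetal bovine serum and antibiotics at 37 °C in humidified 5% CO2. Test compound was dissolved in 1% DMSO in 199 medium and filtered at 0.22 μm. CC50 was estimated by linear regression of concentration–effect curves, as the mean of three independent experiments.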

rotavirus = rotavirus infection in vitro; cited from earlier work

Row | IC50 ([1]; flavonols (Table 1)) [µM] | Compound | antiviral (antirotavirus) activity in words [1] | CC50 (MA104 cells; flavonols (Table 1)) [µM] | also measured
1 | 27.5 | O=c1c(O)c(-c2cccc(O)c2)oc2ccccc12 [compound 2] |  | 61.4 | 
2 | 14.4 | O=c1c(O)c(-c2ccc(O)c(O)c2)oc2ccccc12 [compound 4] |  | 57.7 | 
3 | 18.2 | O=c1c(O)c(-c2cc(O)c(O)c(O)c2)oc2ccccc12 [compound 6] |  | 27.2 | 
4 | 26.2 | COc1ccc(-c2oc3ccccc3c(=O)c2O)c(OC)c1 [compound 9] |  | 52.3 | 
5 | 13.1 | COc1ccc(-c2oc3ccccc3c(=O)c2O)cc1OC [compound 10] |  | 52.3 | 
6 | 11.9 | COc1cc(-c2oc3ccccc3c(=O)c2O)cc(OC)c1OC [compound 11] |  | 47.5 | 
7 | 6.09 | COc1ccc(-c2oc3ccccc3c(=O)c2O)c(OC)c1OC [compound 12] |  | 23.8 | 
8 | 3.78 | O=c1c(O)c(-c2ccc(OCc3ccccc3)cc2)oc2ccccc12 [compound 13] | considerable antirotavirus action | 22.7 | 
9 | 12 | CCOc1ccc(OCC)c(-c2oc3ccccc3c(=O)c2O)c1 [compound 17] |  | 23.9 | 
10 | 7.97 | CCOc1ccc(-c2oc3ccccc3c(=O)c2O)cc1OCC [compound 18] | promising antiviral activity | 47.8 | 
11 | 7.55 | O=c1c(O)c(-c2ccccc2OCc2ccccc2)oc2ccccc12 [compound 19] | considerable antirotavirus action | 45.3 | 
12 | 3.64 | CCc1ccc(-c2oc3ccccc3c(=O)c2O)cc1 [compound 21] | Antiviral activity was provided | 14.7 | 
13 | 6.12 | CCCCOc1cccc(-c2oc3ccccc3c(=O)c2O)c1 [compound 22] |  | 25.1 | 
14 | 75.4 | CCCCOc1ccccc1-c1oc2ccccc2c(=O)c1O [compound 23] |  | 302 | 
15 | 40.6 | CCCCOc1ccc(-c2oc3ccccc3c(=O)c2O)cc1 [compound 24] |  | 201 | 
16 | 6.8 | CCCCOc1ccc(-c2oc3ccccc3c(=O)c2O)cc1OCCCC [compound 25] | higher activity | 40.8 | 
17 | 10.2 | CCCCOc1ccc(-c2oc3ccccc3c(=O)c2O)c(OCCCC)c1 [compound 26] |  | 40.8 | 
18 | 15.7 | O=c1c(O)c(-c2ccccc2)oc2cc(O)ccc12 [compound 27] |  | 61.4 | 
19 | 4.69 | COc1ccc(-c2oc3cccc(OC)c3c(=O)c2O)cc1 [compound 31] |  | 26.2 | 
20 | 17.4 | COc1ccc(-c2oc3ccc(OC)cc3c(=O)c2O)cc1 [compound 32] |  | 105 | 
21 | 6.37 | COc1ccc(-c2oc3cc(OC)ccc3c(=O)c2O)cc1 [compound 33] |  | 26.2 | 
22 | 11.8 | COc1ccc(-c2oc3cc(OC)ccc3c(=O)c2O)c(OC)c1 [compound 34] |  | 47.4 | 
23 | 12 | CCOc1ccc(-c2oc3cc(OCC)ccc3c(=O)c2O)cc1 [compound 36] | antiviral activity was detected | 47.8 | 
24 | 7.97 | CCOc1cccc(-c2oc3cc(OCC)ccc3c(=O)c2O)c1 [compound 37] | antiviral activity was detected | 47.8 | 
25 | 8.38 | CCCCOc1ccc2c(=O)c(O)c(-c3ccccc3)oc2c1 [compound 38] | Antiviral activity was provided | 50.3 | 
26 | 17.3 | O=c1c(O)c(-c2ccc(OCc3ccccc3)cc2)oc2cc(OCc3ccccc3)ccc12 [compound 39] | Antiviral activity was provided | 69.3 | 

Further lines, the compound ahead of its results:

Row | Compound | IC50 ([1]; flavonols (Table 1)) [µM] | antiviral (antirotavirus) activity in words [1] | CC50 (MA104 cells; flavonols (Table 1)) [µM] | also measured
27 | O=c1c(O)c(-c2ccccc2O)oc2ccccc12 [compound 1] |  | did not grant antiviral activity | 61.4 | 
28 | O=c1c(O)c(-c2ccc(O)cc2)oc2ccccc12 [compound 3] |  | did not grant antiviral activity | 61.4 | 
29 | O=c1c(O)c(-c2cc(O)ccc2O)oc2ccccc12 [compound 5] |  | did not grant antiviral activity | 57.7 | 
30 | COc1ccc(-c2oc3ccccc3c(=O)c2O)cc1 [compound 7] |  | antiviral action was not observed | 29.1 | 
31 | COc1ccccc1-c1oc2ccccc2c(=O)c1O [compound 8] |  | antiviral action was not observed | 44.7 | 
32 | CCOc1cccc(-c2oc3ccccc3c(=O)c2O)c1 [compound 14] |  |  | 111 | 
33 | CCOc1ccccc1-c1oc2ccccc2c(=O)c1O [compound 15] |  |  | 111 | 
34 | CCOc1ccc(-c2oc3ccccc3c(=O)c2O)c(OCC)c1 [compound 16] |  |  | 47.8 | 
35 | O=c1c(O)c(-c2ccc(O)c(O)c2)oc2cc(O)cc(O)c12 [compound 28] |  | antiviral activity was not observed | 103 | 
36 | COc1ccc2oc(-c3ccccc3)c(O)c(=O)c2c1 [compound 29] |  |  | 29.1 | 
37 | COc1ccc2c(=O)c(O)c(-c3ccccc3)oc2c1 [compound 30] |  |  | 29.1 | 
38 | CCOc1ccc2c(=O)c(O)c(-c3ccccc3)oc2c1 [compound 35] |  |  | 111 | 
39 | COc1c(OC)c(O)c2c(=O)cc(-c3ccc(O)cc3)oc2c1OC [compound 40] |  |  |  | IC50 ([1]; flavones (Table 2)): 7.56 µM; CC50 (MA104 cells; flavones (Table 2)): 22.7 µM
40 | COc1c(-c2ccc(O)c(O)c2)oc2cc(O)cc(O)c2c1=O [compound 43] |  | conferred an antiviral activity |  | IC50 ([1]; flavones (Table 2)): 12.3 µM; CC50 (MA104 cells; flavones (Table 2)): 49.3 µM
41 | C[C@@H]1O[C@@H](Oc2c(-c3ccc(O)c(O)c3)oc3cc(O)cc(O)c3c2=O)[C@H](O)[C@H](O)[C@H]1O [compound 44] |  | did not provide antiviral activity |  | CC50 (MA104 cells; flavones (Table 2)): 69.6 µM
42 | C[C@@H]1O[C@@H](OC[C@H]2O[C@@H](Oc3c(-c4ccc(O)c(O)c4)oc4cc(O)cc(O)c4c3=O)[C@H](O)[C@@H](O)[C@@H]2O)[C@H](O)[C@H](O)[C@H]1O [compound 45, rutin] |  | did not provide antiviral activity |  | inhibitory effect on rotavirus infection in words (rotavirus): low inhibitory effect
43 | O=c1c(OS(=O)(=O)O)c(-c2ccc(O)c(O)c2)oc2cc(O)cc(O)c12 [compound 47] |  | conferred an antiviral activity |  | IC50 ([1]; flavones (Table 2)): 10.2 µM; CC50 (MA104 cells; flavones (Table 2)): 40.9 µM
44 | COc1ccc(-c2cc(=O)c3cc(OCc4ccccc4)ccc3o2)cc1 [compound 48] |  | antiviral activity was not shown |  | CC50 (MA104 cells; flavones (Table 2)): 21.8 µM
45 | COc1ccc(-c2cc(=O)c3c(OC)c(OC)c(OC)c(OC)c3o2)cc1 [compound 49] |  |  |  | IC50 ([1]; flavones (Table 2)): 28.2 µM; CC50 (MA104 cells; flavones (Table 2)): 168 µM
46 | COc1ccc(-c2cc(=O)c3c(O)cc(OC)cc3o2)cc1 [compound 50] |  |  |  | IC50 ([1]; flavones (Table 2)): 13.1 µM; CC50 (MA104 cells; flavones (Table 2)): 52.4 µM
47 | COc1ccc(-c2cc(=O)c3c(O)c(OC)c(OC)c(OC)c3o2)cc1 [compound 51] |  |  |  | IC50 ([1]; flavones (Table 2)): 7.26 µM; CC50 (MA104 cells; flavones (Table 2)): 43.6 µM
48 | COc1ccc(-c2cc(=O)c3c(O)c(OC)c(OC)cc3o2)cc1 [compound 52] |  |  |  | IC50 ([1]; flavones (Table 2)): 15.6 µM; CC50 (MA104 cells; flavones (Table 2)): 23.8 µM
49 | COc1ccc(-c2cc(=O)c3c(OC)c(OC)c(OC)cc3o2)cc1OC [compound 54] |  |  |  | IC50 ([1]; flavones (Table 2)): 6.98 µM; CC50 (MA104 cells; flavones (Table 2)): 41.9 µM
50 | COc1ccc(-c2cc(=O)c3c(OC)c(OC)c(OC)c(OC)c3o2)cc1OC [compound 55] |  | antiviral effect was not shown |  | CC50 (MA104 cells; flavones (Table 2)): 38.8 µM
51 | COc1ccc(-c2oc3c(OC)c(OC)c(OC)c(OC)c3c(=O)c2OC)cc1OC [compound 57] |  | weak antirotavirus activity |  | IC50 ([1]; flavones (Table 2)): 18 µM; CC50 (MA104 cells; flavones (Table 2)): 36.1 µM
52 | COc1cc(-c2oc3c(OC)c(OC)cc(O)c3c(=O)c2OC)ccc1O [compound 59] |  |  |  | IC50 ([1]; flavones (Table 2)): 6.95 µM; CC50 (MA104 cells; flavones (Table 2)): 41.7 µM
53 | COc1ccc(-c2oc3c(OC)c(OC)c(OC)c(O)c3c(=O)c2OC)cc1O [compound 60] |  |  |  | IC50 ([1]; flavones (Table 2)): 77.2 µM; CC50 (MA104 cells; flavones (Table 2)): 77.2 µM
54 | COc1ccc(-c2cc(=O)c3c(O)cc(O[C@@H]4O[C@H](CO[C@@H]5O[C@@H](C)[C@H](O)[C@@H](O)[C@H]5O)[C@@H](O)[C@H](O)[C@H]4O)cc3o2)cc1O [dosmin] |  |  |  | IC50 (rotavirus): 10 µM
55 | COc1ccc([C@@H]2CC(=O)c3c(O)cc(O[C@@H]4O[C@H](CO[C@@H]5O[C@@H](C)[C@H](O)[C@@H](O)[C@H]5O)[C@@H](O)[C@H](O)[C@H]4O)cc3O2)cc1O [hesperidin] |  |  |  | IC50 (rotavirus): 10 µM
56 | quercetrin [compound 46] |  | did not provide antiviral activity |  | CC50 (MA104 cells; flavones (Table 2)): 27.2 µM
